The nature of one data set: Minimal PBPK model. It is filed as in vivo, human.
The format of data set [1] is in vivo, human. As to conditions: for dose proportionality of PK: p.o. tablet dosing. The essentials: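 Plasma parent, M5 and M6 concentration-time data came from clinical studies. In healthy volunteers, dosing was i.v., 150–600 mg single-dose tablet p.o., or 300–750 mg multiple-dose tablet. In HCV patients, dosing was 50–300 mg single-dose or 50–400 mg multiple-dose capsule, or 300–450 mg multiple-dose tablet; 450 mg once daily gave Day 7 profiles with washout. Itraconazole DDI: healthy volunteers; HCV patients received 300 mg multiple-dose tablet plus 200 mg multiple-dose itraconazole.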

Molecules are shown by their SMILES.

`CC(C)OC(=O)[C@@H](C)N[P@@](=O)(OC[C@H]1O[C@@H](n2ccc(=O)[nH]c2=O)[C@](C)(Cl)[C@@H]1O)Oc1ccccc1` [uprifosbuvir]: in the data set “Minimal PBPK model” (gut), the “share of unabsorbed uprifosbuvir dose metabolized into M5” value was found to be 11%, the “share of unabsorbed uprifosbuvir dose metabolized into M6” value came to 52% and the “share of unabsorbed uprifosbuvir dose metabolized into pseudo-M4” value worked out at 37%. For the same compound, in “Minimal PBPK model” (p.o., based on the model), the “unabsorbed fraction of uprifosbuvir dose (metabolized in gut)” value amounted to 86% and the “uprifosbuvir dose estimated to reach the liver unchanged” value is “about 14%”. For the same compound, in data set [1] (itraconazole DDI study, plasma), the “effect of itraconazole coadministration on uprifosbuvir exposure” value was “large increase in uprifosbuvir exposure” and the “effect of itraconazole coadministration on uprifosbuvir tmax” value is given as “delayed time to reach maximum uprifosbuvir plasma concentration”. In addition, the “dose proportionality of PK” value in data set [1] is “dose proportional”.
For the compound `C[C@@]1(Cl)[C@H](O)[C@@H](CO)O[C@H]1n1ccc(=O)[nH]c1=O` [M6], the “effect of itraconazole coadministration on early metabolite profile” value in data set [1] (itraconazole DDI, plasma) is recorded as “first M6 peak was almost absent”. In data set [1], the “dose proportionality of PK” value is recorded as “not dose proportional”.

The values above are taken from PMC8302237 (CPT: Pharmacometrics & Systems Pharmacology, 2021).
